# Legend:
# [1] = species on record: Homo sapiens; assay: Excited-state lifetime value for lactone form of compound bound to human serum albumin; assay type: ADME
# Procedure, shortened: (§1)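 Phase-shift lifetimes, 30 MHz modulation, no polarizers, long-pass emission filters, in PBS pH 7.4 at 37 °C. Drug 20 μM (lactone or carboxylate form) titrated with HSA. Lifetimes corrected for HSA background (τH 3.2 ns, fH weighting). Bound lifetime τB extrapolated to infinite HSA by nonlinear least-squares fit to τC = τB + b·exp(−c[HSA]). Triplicate runs.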
# [2] = Half-life in PBS buffer solution in the absence of human serum albumin; assay type: ADME; conditions: PBS buffer without human serum albumin
# Procedure, shortened: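 Lactone hydrolysis at 1 μM drug in PBS pH 7.40 ± 0.05, 37 °C, with or without 290 μM HSA. Aliquots taken at mixing and every 5 min, diluted in water, then run on C18 reversed-phase HPLC with fluorescence detection of lactone and carboxylate. t1/2 from nonlinear least-squares fit of lactone decay. At least three independent kinetic runs.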
# [3] = target: T1, Albumin (Homo sapiens, UniProt P02768); assay: Association constant for the binding of the lactone form to human serum albumin;(M aa)e-1
# T1 sequence (P02768 whole entry): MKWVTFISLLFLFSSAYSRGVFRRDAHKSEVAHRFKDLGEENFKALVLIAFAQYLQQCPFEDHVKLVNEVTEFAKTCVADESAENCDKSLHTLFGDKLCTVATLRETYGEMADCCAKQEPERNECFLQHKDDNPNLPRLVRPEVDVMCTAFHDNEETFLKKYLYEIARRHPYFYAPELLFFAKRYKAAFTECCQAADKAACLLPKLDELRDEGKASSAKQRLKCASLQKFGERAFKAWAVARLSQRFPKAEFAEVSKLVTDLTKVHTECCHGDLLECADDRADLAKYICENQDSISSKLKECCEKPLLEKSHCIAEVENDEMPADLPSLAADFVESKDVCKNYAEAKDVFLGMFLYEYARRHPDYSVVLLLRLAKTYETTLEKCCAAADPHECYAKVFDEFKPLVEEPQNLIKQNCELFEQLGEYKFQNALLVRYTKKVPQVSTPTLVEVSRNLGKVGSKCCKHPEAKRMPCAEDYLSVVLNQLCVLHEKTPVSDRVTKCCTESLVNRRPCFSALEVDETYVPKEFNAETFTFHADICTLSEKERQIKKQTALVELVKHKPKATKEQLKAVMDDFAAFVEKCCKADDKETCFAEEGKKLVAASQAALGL
# Procedure, shortened: (§2)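 Fluorescence lifetime titration in PBS, pH 7.40 ± 0.05, 37 °C. Total drug 20 μM, lactone or carboxylate form (carboxylate stock made by mixing DMSO stock 1:1 with PBS pH 10), titrated with varying HSA. Phase-shift lifetimes at 30 MHz modulation. Free fraction (τ − τB)/(τF − τB) plotted against log amino-acid residue concentration. K and n obtained by nonlinear least-squares fit to K = [Db]/([Df][aa]^n).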
# [4] = target: T1, Albumin; assay: Association constant for the binding of the carboxylate form to human serum albumin;(M aa)e-1; procedure, shortened: as §2
# [5] = target: T1, Albumin; assay: Binding parameter of the lactone form to human serum albumin; n value; procedure, shortened: as §2
# [6] = species on record: Homo sapiens; assay: Excited-state lifetime value for carboxylate form of compound bound to human serum albumin; assay type: ADME; conditions: in vitro; procedure, shortened: as §1
# [7] = Half-life in PBS buffer solution in the presence of human serum albumin; assay type: ADME; conditions: PBS buffer with human serum albumin
# [8] = Excited-state lifetime value for free lactone form of compound in solution; assay type: ADME
# Procedure, shortened: (§3)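 Phase-shift fluorescence lifetime, 30 MHz modulated excitation, no polarizers, long-pass emission filters. Measured on 20 μM lactone or carboxylate form in HSA-free PBS, pH 7.40 ± 0.05, 37 °C. Carboxylate made by mixing DMSO stock 1:1 with PBS pH 10.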
# [9] = Excited-state lifetime value for free carboxylate form of compound in solution; assay type: ADME; procedure, shortened: as §3
# [10] = target: T1, Albumin; assay: Binding parameter of the carboxylate form to human serum albumin; n value; procedure, shortened: as §2
SMILES,T bound [1] [ns],half-life [2] [min],K [3],K [4],Activity [5],T bound [6] [ns],half-life [7] [min],T free [8] [ns],T free [9] [ns],Activity [10]
CC[C@@]1(O)C(=O)OCc2c1cc1n(c2=O)Cc2cc3cc(O)ccc3nc2-1 [HYDROXYCAMPTOTHECIN],5.4,22.1,130 1/Maa,260 1/Maa,1.7,5.5,21.1,4,4,1.7
CCC1(O)C(=O)OCc2c1cc1n(c2=O)Cc2cc3cc4c(cc3nc2-1)OCO4 (stereo not drawn),1.3,31.7,10 1/Maa,2200 1/Maa,1.3,1.3,20.7,2,2.4,1.7
CC[C@@]1(O)C(=O)OCc2c1cc1n(c2=O)Cc2cc3c(CN(C)C)c(O)ccc3nc2-1 [TOPOTECAN],6,22.8,,,,6.1,28.9,6,6.1,
CCc1c2c(nc3ccc(O)cc13)-c1cc3c(c(=O)n1C2)COC(=O)[C@]3(O)CC [7-ETHYL-10-HYDROXYCAMPTOTHECIN],,19.9,,,,,,,,
CCc1c2c(nc3ccc(C4CCN(C(=O)OC)CC4)cc13)-c1cc3c(c(=O)n1C2)COC(=O)C3(O)CC (stereo not drawn),3.7,25.6,,,,4,29,3.7,4,
CC[C@@]1(O)C(=O)OCc2c1cc1n(c2=O)Cc2cc3c(N)cccc3nc2-1 [9-AMINOCAMPTOTHECIN],,17.9,,,,,23.4,,,
CC[C@@]1(O)C(=O)OCc2c1cc1n(c2=O)Cc2cc3ccccc3nc2-1 [CAMPTOTHECIN],2.7,23.8,30 1/Maa,4700 1/Maa,1.8,1.3,12.5,4.2,4.3,2.3
CCC1(O)C(=O)OCc2c1cc1n(c2=O)Cc2cc3c(Cl)c4c(cc3nc2-1)OCO4 (stereo not drawn),1.9,34.6,,1200 1/Maa,,1.1,16.9,1.9,2.5,1.6

# Reference: ChEMBL document CHEMBL1127496, “The structural basis of camptothecin interactions with human serum albumin: impact on drug stability” (J Med Chem, 1994)
